Several values for one entry are separate records, joined by “and”; a condition that tells them apart may be missing. Equal values may be shown once. Entries after “also recorded” stand apart in the source; their conditions may differ. Read-outs that look alike come from different tables or passages of the source.
Columns and labels:
[1] = target: T1, fatty acid amide hydrolase (Rattus norvegicus, UniProt P97612); experiment: Gel‐based competitive ABPP in vitro, TAMRA‐FP probe, rat brain fractions; format: biochemical; conditions: 1 hr
T1 sequence (P97612 1-579): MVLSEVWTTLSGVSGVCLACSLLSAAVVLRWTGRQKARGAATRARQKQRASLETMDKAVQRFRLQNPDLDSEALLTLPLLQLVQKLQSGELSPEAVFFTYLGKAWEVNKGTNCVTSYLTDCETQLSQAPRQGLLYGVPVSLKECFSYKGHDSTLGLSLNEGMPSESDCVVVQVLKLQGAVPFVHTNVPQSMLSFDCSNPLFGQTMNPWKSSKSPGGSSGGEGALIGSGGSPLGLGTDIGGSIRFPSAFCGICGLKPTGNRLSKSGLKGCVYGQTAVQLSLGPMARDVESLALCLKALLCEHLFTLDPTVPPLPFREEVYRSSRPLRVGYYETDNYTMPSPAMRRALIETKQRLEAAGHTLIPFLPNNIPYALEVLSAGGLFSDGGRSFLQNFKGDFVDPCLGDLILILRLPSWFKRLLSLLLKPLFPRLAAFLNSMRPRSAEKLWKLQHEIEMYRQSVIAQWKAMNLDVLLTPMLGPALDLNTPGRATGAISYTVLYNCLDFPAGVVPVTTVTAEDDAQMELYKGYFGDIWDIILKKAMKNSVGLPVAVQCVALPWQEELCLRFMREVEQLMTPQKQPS
Summary of the method: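 Rat brain membrane and soluble protein extracts (200 μg) were incubated 1 hr at room temperature with test compound at 1 nM–100 μM, DMSO vehicle or PMSF 3 mM. Active serine hydrolases were then labelled with TAMRA‑FP probe (2 μM final) for 1 hr at room temperature. Bands were visualized by in-gel fluorescence.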

[2] = test system: 229 assays for receptors, enzymes, transporters, ion channels, hormones, growth factors and inflammatory mediators; format: binding; conditions: 10 and 50 μM
[3] = target: T2, rat brain fatty acid amide hydrolase (Rattus norvegicus, UniProt P97612); experiment: FAAH progression curves, kinetic constants k obs and k inact/K I; format: biochemical; conditions: inhibition of rat brain FAAH, 37°C
T2 sequence (P97612 1-579): T1 sequence (P97612 1-579)

[4] = test system: brain fatty acid amides (AEA, PEA, OEA); experiment: Fatty acid amides; format: in vivo; conditions: mouse brain, 8 hr
Summary of the method: (§1)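 Frozen brains were thawed at 4°C and weighed. Each sample was extracted with chloroform:MeOH (2:1) plus 0.1 M phosphate buffer, pH 5.6. Deuterated internal standards were spiked in: AEA‑d8, PEA‑d4 and OEA‑d2 for the fatty acid amides, and 2‑AG‑d8 for 2‑AG.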

SHRSP = experiment: Stroke‐prone spontaneously hypertensive rats; format: in vivo, rat; conditions: 30 mg·kg^−1 p.o. daily
Summary of the method: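 SHRSP rats on stroke-prone diet with high-salt intake, n = 30 per group, received daily oral 0.2% HPMC vehicle or test compound at 30 mg·kg−1 in 0.2% HPMC (4 ml·kg−1). Normal-diet, tap-water controls (n = 10) received vehicle. Dosing continued until about half of either treated group had died; surviving rats' brains were examined histologically.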

[5] = test system: brain 2‐arachidonoylglycerol (2‐AG); experiment: 2‐arachidonoylglycerol; format: in vivo; conditions: mouse, 10 mg·kg^−1 p.o.
Summary of the method: as §1

[6] = human, 2017, cited from earlier work
CYP3A4 = CYP3A4 (Homo sapiens, UniProt P08684); experiment: CYP inhibition, pooled human liver microsomes; format: in vitro ADME
Chain of CYP3A4 (P08684 whole entry): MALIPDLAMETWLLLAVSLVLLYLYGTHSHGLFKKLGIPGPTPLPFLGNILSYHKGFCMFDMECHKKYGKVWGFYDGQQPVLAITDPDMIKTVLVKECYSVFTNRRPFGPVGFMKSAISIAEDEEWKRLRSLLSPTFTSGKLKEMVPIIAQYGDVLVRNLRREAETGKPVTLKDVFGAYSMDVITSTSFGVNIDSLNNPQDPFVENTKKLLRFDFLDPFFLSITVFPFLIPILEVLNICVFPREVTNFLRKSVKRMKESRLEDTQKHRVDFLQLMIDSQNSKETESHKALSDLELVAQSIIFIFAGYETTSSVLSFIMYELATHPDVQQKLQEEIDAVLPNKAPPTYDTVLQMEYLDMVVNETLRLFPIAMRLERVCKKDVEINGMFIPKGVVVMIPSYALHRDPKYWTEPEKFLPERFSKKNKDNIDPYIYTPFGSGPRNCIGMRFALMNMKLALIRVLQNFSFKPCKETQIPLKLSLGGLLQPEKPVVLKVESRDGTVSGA
Summary of the method: (§2)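 The rate of metabolite formation was measured; testosterone was one CYP3A4 substrate. Controls: solvent vehicle, enzyme-selective inhibitors, mechanism-based inhibitors. Analysis by HPLC with online radio-detection or LC/MS/MS.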

[7] = test system: human solute carrier (SLC) transporters; experiment: Accumulation of BIA 10‐2474 in transporter‐expressing and control cells; format: in vitro ADME; conditions: transporter‐expressing vs control cell, all conditions tested
Summary of the method: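 Test compound accumulation was compared between transporter-expressing and control cells, expressed as transporter-specific fold accumulation. Transfected lines: CHO‑K1 (OAT1, OCT1), HEK293 (OAT3, OATP1B1, OATP1B3), MDCKII (OCT2, MATE1, MATE2‑K). Transporter activity was confirmed with positive control substrate or inhibitor.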

CYP2C9 = CYP2C9 (Homo sapiens, UniProt P11712); experiment: CYP inhibition, pooled human liver microsomes; format: in vitro ADME; conditions: 0.33–99.2 μM, co‐ and pre‐incubation
Chain of CYP2C9 (P11712 whole entry): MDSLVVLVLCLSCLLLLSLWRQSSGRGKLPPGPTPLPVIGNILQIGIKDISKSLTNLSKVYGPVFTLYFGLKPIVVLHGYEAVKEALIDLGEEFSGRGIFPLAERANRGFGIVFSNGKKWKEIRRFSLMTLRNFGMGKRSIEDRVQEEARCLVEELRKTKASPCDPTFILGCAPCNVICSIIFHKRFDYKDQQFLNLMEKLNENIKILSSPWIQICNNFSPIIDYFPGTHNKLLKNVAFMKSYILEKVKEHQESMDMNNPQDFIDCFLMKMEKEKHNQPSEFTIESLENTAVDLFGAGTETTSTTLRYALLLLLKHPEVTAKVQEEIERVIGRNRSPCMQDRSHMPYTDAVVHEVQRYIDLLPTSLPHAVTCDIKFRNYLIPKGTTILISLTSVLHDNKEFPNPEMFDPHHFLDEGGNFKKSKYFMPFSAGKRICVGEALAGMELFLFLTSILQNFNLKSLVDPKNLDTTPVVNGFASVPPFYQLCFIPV
Summary of the method: as §2

human MATE2-K = human MATE2-K (Homo sapiens, UniProt Q86VL8); experiment: Transporter inhibition, probe substrate accumulation; format: in vitro ADME
Chain of human MATE2-K (Q86VL8 1-566 isoform Q86VL8-3): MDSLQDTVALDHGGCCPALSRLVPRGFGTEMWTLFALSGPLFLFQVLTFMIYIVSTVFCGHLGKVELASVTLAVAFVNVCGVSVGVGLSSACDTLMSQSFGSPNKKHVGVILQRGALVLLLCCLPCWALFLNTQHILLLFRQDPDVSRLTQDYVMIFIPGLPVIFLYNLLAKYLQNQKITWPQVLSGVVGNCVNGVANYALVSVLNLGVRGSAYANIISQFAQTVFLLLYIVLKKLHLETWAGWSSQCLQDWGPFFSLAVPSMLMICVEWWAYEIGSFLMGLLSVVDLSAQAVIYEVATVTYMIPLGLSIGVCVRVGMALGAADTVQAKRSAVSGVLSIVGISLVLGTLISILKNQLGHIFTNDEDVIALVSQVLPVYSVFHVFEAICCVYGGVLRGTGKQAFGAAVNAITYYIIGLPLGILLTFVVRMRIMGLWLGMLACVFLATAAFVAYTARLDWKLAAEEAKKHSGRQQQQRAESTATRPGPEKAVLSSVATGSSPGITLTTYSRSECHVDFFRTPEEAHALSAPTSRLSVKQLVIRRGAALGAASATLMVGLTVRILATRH
Summary of the method: (§3)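 Inhibition of probe substrate accumulation in transfected cells: CHO‑K1 for OAT1 and OCT1; HEK293 for OAT3, OATP1B1 and OATP1B3; MDCKII for OCT2, MATE1 and MATE2‑K. Each transporter's activity was confirmed with a positive control substrate or inhibitor.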

human OATP1B3 = human OATP1B3 (Homo sapiens, UniProt Q9NPD5); experiment: as above; format: in vitro ADME; conditions: 0.033–33.3 μM
Chain of human OATP1B3 (Q9NPD5 whole entry): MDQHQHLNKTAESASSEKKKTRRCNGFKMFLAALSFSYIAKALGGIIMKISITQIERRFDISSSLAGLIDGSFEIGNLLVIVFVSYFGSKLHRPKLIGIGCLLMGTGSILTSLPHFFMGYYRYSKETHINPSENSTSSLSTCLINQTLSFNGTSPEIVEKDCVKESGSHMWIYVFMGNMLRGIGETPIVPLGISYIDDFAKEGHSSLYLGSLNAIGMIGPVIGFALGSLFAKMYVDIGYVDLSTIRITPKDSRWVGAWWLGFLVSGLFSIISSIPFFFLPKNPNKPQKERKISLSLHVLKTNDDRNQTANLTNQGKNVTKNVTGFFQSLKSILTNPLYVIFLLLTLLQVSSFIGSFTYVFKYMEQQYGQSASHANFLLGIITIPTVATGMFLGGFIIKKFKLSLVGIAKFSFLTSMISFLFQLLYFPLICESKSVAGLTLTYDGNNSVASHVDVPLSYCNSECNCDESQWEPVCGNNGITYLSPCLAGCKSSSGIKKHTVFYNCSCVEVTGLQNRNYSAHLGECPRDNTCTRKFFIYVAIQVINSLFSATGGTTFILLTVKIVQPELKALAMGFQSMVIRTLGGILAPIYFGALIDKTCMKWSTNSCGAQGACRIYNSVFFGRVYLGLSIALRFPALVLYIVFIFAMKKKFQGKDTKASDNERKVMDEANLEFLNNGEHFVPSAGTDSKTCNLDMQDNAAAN
Summary of the method: as §3

Structure (SMILES)	concentration that completely inhibited the band corresponding to the MW of FAAH [1]	off‐target activity at the sites studied [2]	k inact/K I [3]	AEA ([4]; 0.01 mg·kg^−1 p.o.)	OEA ([4]; 0.01 mg·kg^−1 p.o.)	PEA ([4]; 0.01 mg·kg^−1 p.o.)	AEA ([4]; 0.03 mg·kg^−1 p.o.)	OEA ([4]; 0.03 mg·kg^−1 p.o.)	PEA ([4]; 0.03 mg·kg^−1 p.o.)	AEA ([4]; 0.1 mg·kg^−1 p.o.)	OEA ([4]; 0.1 mg·kg^−1 p.o.)	PEA ([4]; 0.1 mg·kg^−1 p.o.)	AEA ([4]; 0.3 mg·kg^−1 p.o.)	OEA ([4]; 0.3 mg·kg^−1 p.o.)	PEA ([4]; 0.3 mg·kg^−1 p.o.)	also measured
O=C(Nc1cccnn1)N1CCC(=Cc2cccc(Oc3ccc(C(F)(F)F)cn3)c2)CC1 [PF‐04457845]	0.1 µM	active at a number of sites; also recorded: significant activity at several receptors, transporters and ion channels	167,333 M·s^−1	220.2 ± 46.9 % of control	837.5 ± 115.5 % of control	984.3 ± 107.1 % of control	257.6 ± 16.9 % of control	886.1 ± 42.6 % of control	1073.1 ± 85.1 % of control	268.7 ± 10.8 % of control	933.4 ± 17.5 % of control	1080.9 ± 62.0 % of control	309.4 ± 16.6 % of control	961.4 ± 48.2 % of control	1,141.9 ± 56.3 % of control	AEA ([4]; 0.003 mg·kg^−1 p.o.): 88.5 ± 7.5 % of control; OEA ([4]; 0.003 mg·kg^−1 p.o.): 97.1 ± 8.0 % of control; PEA ([4]; 0.003 mg·kg^−1 p.o.): 100.6 ± 16.4 % of control
CN(C(=O)n1cnc(-c2ccc[n+]([O-])c2)c1)C1CCCCC1 [BIA 10‐2474, 3‐(1‐(cyclohexyl (methyl)carbamoyl)‐1H‐imidazol‐4‐yl)pyridine 1‐oxide]	100 µM	no significant activity	1,243 M·s^−1	89.5 ± 9.3 % of control	109.1 ± 8.6 % of control	107.2 ± 8.8 % of control	87.0 ± 10.3 % of control	143.1 ± 30.6 % of control	178.6 ± 62.7 % of control	136.8 ± 16.4 % of control	676.5 ± 89.8 % of control	1027.6 ± 148.0 % of control	172.1 ± 29.5 % of control	804.0 ± 107.6 % of control	1,223.3 ± 159.6 % of control	effect on mortality rate compared with vehicle (SHRSP; log‐rank test P = .1882): no effect; surviving rats with haemorrhage in the hippocampus and dorsal cortex (SHRSP; vehicle three of the 14): Three of the 17; brain 2‐AG level ([5]; 1 hr, vehicle 45.1 ± 7.9): 30.4 ± 11.7 µg/g; brain 2‐AG level ([5]; 4 hr, vehicle 40.9 ± 3.4): 44.5 ± 4.9 µg/g; brain 2‐AG level ([5]; 8 hr, vehicle 39.0 ± 13.2): 34.9 ± 7.7 µg/g; brain 2‐AG level ([5]; 24 hr, vehicle 38.0 ± 5.7): 31.4 ± 9.4 µg/g; maximum plasma exposure in the clinic ([6]; 50 mg ref Rocha et al.): around 2 μM; maximum plasma exposure in the clinic ([6]; 100 mg ref Rocha et al.): ~6 µM; inhibitory effect on CYP3A4 [midazolam] (CYP3A4; 0.33–99.2 μM, co‐ and pre‐incubation): did not exhibit any inhibitory effects; inhibition of CYP3A4 (testosterone as substrate) (CYP3A4; co‐incubation): minor inhibition; inhibition of CYP3A4 (testosterone as substrate) (CYP3A4; pre‐incubation with BIA 10‐2474): no effect; transporter specific fold accumulations [7]: < 2; inhibitory effect on CYP2C9 (CYP2C9): did not exhibit any inhibitory effects; maximum inhibition, MATE2‐K (human MATE2-K): 59%; IC50 (human MATE2-K; IC50, MATE2‐K‐mediated probe substrate accumulation): 3.43 µM and 3.4 µM; effect on OATP1B3‐mediated probe substrate accumulation (human OATP1B3): did not influence
